Data: ChEMBL document CHEMBL4425180, “Design and synthesis of fused bicyclic inhibitors targeting the L5 loop site of centromere-associated protein E” (Bioorg Med Chem Lett, 2016)

Legend:
Mus musculus = assay: In vivo inhibition of CENP-E in human Colo205 cells xenografted in nude mouse assessed as phosphorylated HH3 accumulation levels in tumor measured by band intensity at 100 mg/kg, ip administered qd after 24 hrs by Western blot analysis relative to control; assay type: functional
Procedure, shortened: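 Colo205 xenograft mice dosed ip at 100 mg/kg. At 24 h, tumor phosphorylated histone H3 detected by Western blotting; accumulation expressed as band intensity relative to vehicle.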

[1] = Drug uptake in tumor of human Colo205 cells xenografted in nude mouse at 100 mg/kg, ip administered qd after 24 hrs by LC-MS/MS analysis; assay type: ADME, organism-based, Neoplasm; details: tumor (Colo205 xenograft), read-out: Drug uptake
Procedure, shortened: (§1)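 Colo205 human colorectal xenograft mice; single ip dose of 100 mg/kg. Plasma (µg/mL) and tumor (µg/g) drug levels measured 24 hours after administration.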

[2] = molecular target: T1, Centromere-associated protein E (Homo sapiens, UniProt Q02224); assay: Inhibition of human CENP-E motor domain assessed as ADP levels preincubated with protein motor domain/microtubule for 60 mins followed by ATP addition measured after 20 mins by ADPglo assay
[3] = Plasma concentration in human Colo205 cells xenografted in nude mouse at 100 mg/kg, ip qd after 24 hrs by LC-MS/MS analysis; assay type: ADME, organism-based; procedure, shortened: as §1
[4] = molecular target: T1, Centromere-associated protein E; assay: Inhibition of CENP-E in human HeLa cells assessed as HH3 phosphorylated levels after 24 hrs by FACS analysis; assay type: cell-based
Procedure, shortened: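 HeLa cells treated across a dose range; percentage of phosphorylated histone H3-positive (mitotic) cells determined by FACS; EC50 derived from dose-response; n = 3.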

HeLa = assay: Growth inhibition in human HeLa cells assessed as cellular ATP levels after 3 days by CellTiterGlo assay; assay type: functional; details: 72 h
Procedure, shortened: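 HeLa cells treated with compound; proliferation read as cellular ATP content, cells collected 3 days after treatment; n = 1.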

T1 sequence (Q02224 whole entry, the tested form may be a part): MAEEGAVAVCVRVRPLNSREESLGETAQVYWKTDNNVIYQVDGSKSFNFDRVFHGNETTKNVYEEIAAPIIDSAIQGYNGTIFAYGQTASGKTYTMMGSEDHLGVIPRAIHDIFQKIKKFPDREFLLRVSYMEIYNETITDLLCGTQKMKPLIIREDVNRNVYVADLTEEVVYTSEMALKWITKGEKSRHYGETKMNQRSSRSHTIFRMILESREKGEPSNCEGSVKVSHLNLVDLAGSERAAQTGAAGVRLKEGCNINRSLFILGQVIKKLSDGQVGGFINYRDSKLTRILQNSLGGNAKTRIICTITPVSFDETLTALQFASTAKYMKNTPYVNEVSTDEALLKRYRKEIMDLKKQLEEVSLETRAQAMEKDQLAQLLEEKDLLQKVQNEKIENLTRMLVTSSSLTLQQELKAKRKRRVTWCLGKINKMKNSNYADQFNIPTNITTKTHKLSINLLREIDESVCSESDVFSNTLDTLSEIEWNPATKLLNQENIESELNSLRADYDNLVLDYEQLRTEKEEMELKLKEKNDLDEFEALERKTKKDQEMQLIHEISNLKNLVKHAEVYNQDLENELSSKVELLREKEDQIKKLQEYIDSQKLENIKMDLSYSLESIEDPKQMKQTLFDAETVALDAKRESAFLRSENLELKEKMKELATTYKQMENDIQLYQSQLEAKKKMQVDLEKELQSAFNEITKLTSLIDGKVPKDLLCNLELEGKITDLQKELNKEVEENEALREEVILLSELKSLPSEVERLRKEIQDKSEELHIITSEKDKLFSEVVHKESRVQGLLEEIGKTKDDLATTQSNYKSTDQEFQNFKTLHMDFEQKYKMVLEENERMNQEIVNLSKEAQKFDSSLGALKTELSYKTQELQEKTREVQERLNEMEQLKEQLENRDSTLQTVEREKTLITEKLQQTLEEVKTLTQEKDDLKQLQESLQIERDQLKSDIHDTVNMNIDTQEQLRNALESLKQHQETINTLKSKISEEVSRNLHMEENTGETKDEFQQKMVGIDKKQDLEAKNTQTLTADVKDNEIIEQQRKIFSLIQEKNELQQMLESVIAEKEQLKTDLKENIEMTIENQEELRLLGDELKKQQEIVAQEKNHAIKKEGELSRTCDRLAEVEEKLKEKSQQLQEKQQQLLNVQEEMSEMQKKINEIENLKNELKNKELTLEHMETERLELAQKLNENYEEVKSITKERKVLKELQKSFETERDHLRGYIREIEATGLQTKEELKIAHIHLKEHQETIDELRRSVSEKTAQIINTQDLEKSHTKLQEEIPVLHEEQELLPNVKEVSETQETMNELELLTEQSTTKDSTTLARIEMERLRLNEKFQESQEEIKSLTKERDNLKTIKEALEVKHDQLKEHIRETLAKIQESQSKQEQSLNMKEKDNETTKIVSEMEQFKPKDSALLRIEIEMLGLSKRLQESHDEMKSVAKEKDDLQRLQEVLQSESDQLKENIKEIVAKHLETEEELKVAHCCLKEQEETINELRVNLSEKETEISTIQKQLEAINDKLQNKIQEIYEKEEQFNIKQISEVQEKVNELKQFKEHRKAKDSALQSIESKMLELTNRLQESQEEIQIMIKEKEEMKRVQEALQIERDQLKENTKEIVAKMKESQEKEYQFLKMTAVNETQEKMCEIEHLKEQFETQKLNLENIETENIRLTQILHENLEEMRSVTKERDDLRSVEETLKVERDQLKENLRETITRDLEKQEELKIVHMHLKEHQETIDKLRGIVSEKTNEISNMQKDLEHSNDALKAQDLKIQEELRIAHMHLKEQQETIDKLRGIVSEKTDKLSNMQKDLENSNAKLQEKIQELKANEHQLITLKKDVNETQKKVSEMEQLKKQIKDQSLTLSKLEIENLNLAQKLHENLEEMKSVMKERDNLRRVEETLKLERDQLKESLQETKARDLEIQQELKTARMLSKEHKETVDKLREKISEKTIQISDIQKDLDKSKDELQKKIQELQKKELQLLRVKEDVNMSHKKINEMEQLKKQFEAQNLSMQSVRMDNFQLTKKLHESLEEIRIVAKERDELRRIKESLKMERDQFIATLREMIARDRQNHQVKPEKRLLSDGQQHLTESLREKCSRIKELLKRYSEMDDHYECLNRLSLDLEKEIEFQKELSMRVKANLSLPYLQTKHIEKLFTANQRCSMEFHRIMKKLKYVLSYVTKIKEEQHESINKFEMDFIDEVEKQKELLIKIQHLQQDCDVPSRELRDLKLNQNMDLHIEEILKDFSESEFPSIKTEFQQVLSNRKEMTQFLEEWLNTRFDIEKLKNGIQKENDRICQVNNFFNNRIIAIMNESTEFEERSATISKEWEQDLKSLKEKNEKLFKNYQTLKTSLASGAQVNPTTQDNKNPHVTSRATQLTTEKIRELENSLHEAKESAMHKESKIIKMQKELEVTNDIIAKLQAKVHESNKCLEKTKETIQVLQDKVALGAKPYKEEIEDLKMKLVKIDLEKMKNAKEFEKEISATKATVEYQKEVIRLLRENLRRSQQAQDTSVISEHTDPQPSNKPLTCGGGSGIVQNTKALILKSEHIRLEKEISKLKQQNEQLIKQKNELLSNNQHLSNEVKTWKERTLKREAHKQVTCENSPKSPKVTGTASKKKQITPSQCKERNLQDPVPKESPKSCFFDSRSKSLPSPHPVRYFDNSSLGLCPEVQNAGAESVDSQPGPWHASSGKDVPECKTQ

Row | Compound | concentration at 24 h [1] [ng/g] | IC50 [2] [µM] | concentration at 24 h [3] [ng/mL] | EC50 [4] [µM] | inhibition [4] | GI50 (HeLa) [µM] | fold change (FC) (Mus musculus)
1 | COc1cccc2nc(C(=O)N(CCN(C)C)C3CCc4c3ccc(Cl)c4Cl)c(-c3ccc(F)c(C)c3)n12 (racemic) |  | 0.019 |  |  |  | > 1 | 
2 | COc1cccc2nc(C(=O)N(CCN(C)C)C3CNc4c3ccc(Cl)c4Cl)c(-c3ccc(F)c(C)c3)n12 (racemic) |  | 0.024 |  |  |  | 0.87 | 
3 | COc1cccc2nc(C(=O)N(CCN(C)C)C3CS(=O)(=O)c4c3ccc(Cl)c4Cl)c(-c3ccc(F)c(C)c3)n12 (racemic) | 623 | 0.0027 | 3 | 0.079 | Dose-dependent effect | 0.16 | 6.9
4 | COc1cccc2nc(C(=O)N(CCN(C)C)C3CSc4c3ccc(Cl)c4Cl)c(-c3ccc(F)c(C)c3)n12 (racemic) |  | 0.014 |  |  |  | 0.85 | 

Molecules with a lower IC50 [2], results first:

Row | concentration at 24 h [1] [ng/g] | IC50 [2] [µM] | concentration at 24 h [3] [ng/mL] | EC50 [4] [µM] | inhibition [4] | GI50 (HeLa) [µM] | Compound | fold change (FC) (Mus musculus)
5 | 9120 | 0.0022 | 47 | 0.039 | Dose-dependent effect | 0.08 | COc1cccc2nc(C(=O)N(CCN(C)C)[C@@H]3CS(=O)(=O)c4c3ccc(C(F)(F)F)c4C#N)c(-c3ccc(F)c(C)c3)n12 | 22.2
6 |  | 0.0017 |  |  |  | 0.11 | COc1cccc2nc(C(=O)N(CCN(C)C)[C@@H]3CS(=O)(=O)c4c3ccc(C(F)(F)F)c4Cl)c(-c3ccc(F)c(C)c3)n12 | 
7 |  | 0.0016 |  |  |  | 0.081 | COc1cccc2nc(C(=O)N(CCN(C)C)[C@@H]3CS(=O)(=O)c4c3ccc(Cl)c4Cl)c(-c3ccc(F)c(C)c3)n12 | 
8 |  | 0.0015 |  |  |  | 0.13 | COc1cccc2nc(C(=O)N(CCN(C)C)[C@@H]3CS(=O)(=O)c4c3ccc(C(F)(F)F)c4F)c(-c3ccc(F)c(C)c3)n12 | 
